Shown are actives, neighbours in structure and some others; about 1.8% of the full set was active somewhere.
Gli-Sufu antag: Gli-Sufu pathway antagonism. Sufu-KO-LIGHT fibroblasts, Gli luciferase reporter luminescence. inhibition, % at 5 µM. 340,000 tested, 0.74% active. AID 588413;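 active = inhibition above about 55%, limit read from the data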;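 also: 0% = DMSO-treated cells and 100% = wells with medium but no cells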
GalR3 antagonist: blocks the human galanin receptor 3. O60755. inhibition, % at 3 µM. 360,000 tested, 0.44% active. HEK293 GalR3-CNG cAMP membrane potential fluorescence; galR3 body fused to GalR1 C-terminus. AID 651719;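 active = inhibition above the screen-wide average plus 3 SD, cut at about 13% in these data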;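 also: forskolin and galanin both at EC90 stimulate the cells; cAMP rise reported by CNG channel membrane potential dye signal; 0% = forskolin plus galanin with DMSO and 100% = forskolin alone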
Target sequence (O60755 1-299 limits assumed): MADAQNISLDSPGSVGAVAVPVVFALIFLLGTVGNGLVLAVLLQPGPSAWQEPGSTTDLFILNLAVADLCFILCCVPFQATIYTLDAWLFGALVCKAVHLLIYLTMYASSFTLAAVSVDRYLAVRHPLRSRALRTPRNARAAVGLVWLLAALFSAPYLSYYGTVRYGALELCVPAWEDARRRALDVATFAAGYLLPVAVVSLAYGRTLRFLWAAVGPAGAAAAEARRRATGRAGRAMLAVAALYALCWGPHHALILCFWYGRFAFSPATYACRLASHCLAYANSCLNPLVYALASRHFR
NR2E3 ag-1: agonists of human NR2E3 nuclear receptor. Q9Y5X4. CHO-S Gal4-NCOR/VP16-NR2E3 two-hybrid, luciferase. inhibition of corepressor binding, % at 3.98 µM. 360,000 tested, 0.35% active;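 active = inhibition above the mean of all tested compounds plus 3 SD, cut at about 70% in these data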;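 also: 0% = DMSO with NR2E3 transfected cells and 100% = cells lacking NR2E3 construct; higher means lower luciferase signal from less NR2E3 corepressor binding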
Target sequence (Q9Y5X4 whole entry, looked up, the tested form may be a part): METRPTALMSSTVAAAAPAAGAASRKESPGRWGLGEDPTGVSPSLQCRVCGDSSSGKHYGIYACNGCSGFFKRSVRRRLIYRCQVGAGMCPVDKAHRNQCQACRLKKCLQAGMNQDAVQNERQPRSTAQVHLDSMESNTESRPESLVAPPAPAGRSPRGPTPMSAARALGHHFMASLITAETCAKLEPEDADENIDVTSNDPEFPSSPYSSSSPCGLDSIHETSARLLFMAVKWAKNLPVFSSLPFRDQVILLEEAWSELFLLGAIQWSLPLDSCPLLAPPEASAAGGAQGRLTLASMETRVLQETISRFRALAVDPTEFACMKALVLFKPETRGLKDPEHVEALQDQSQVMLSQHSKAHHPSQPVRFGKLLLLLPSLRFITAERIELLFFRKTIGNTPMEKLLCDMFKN
Jurkat NFkB inh: inhibitors of the PMA/ionomycin-induced NF-kB reporter in Jurkat cells. PMA/ionomycin-induced NF-kB luciferase reporter, luminescence. inhibition, % at 4 µM. 330,000 tested, 0.53% active. AID 435003; in the data active = inhibition above about 50%
NR2E3 ag-2: NR2E3 (human) agonism. Q9Y5X4. GST-NR2E3/biotin-RetCOR TR-FRET, 1536-well. inhibition of corepressor binding, % at 4.78 µM. 320,000 tested, 0.12% active. AID 2300;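 active = percent inhibition above the cutoff of mean plus 3 SD of all tested compounds, set per screening campaign, cut at about 20% in these data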;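 also: 0% = DMSO wells and 100% = biotin wells as full block of FRET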
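Test system: GST-NR2E3 and biotin-RetCOR proteins | Quantity: 1.35 nM GST-tagged NR2E3 final | Medium: Tris pH 7.5 | Also added: 7 nM biotin-RetCOR | Dosing: Compound at 4.8 µM, single dose | Timing: 5 h at 4 °C | Detection: Time-resolved FRET | Read-out basis: Percent inhibition | Benchmarks: Biotin wells as high control, 0.6% DMSO wells as low control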
697 NFkB inh: lowers PMA/ionomycin-induced NF-kB signal in 697 B cells; 697 B-cell NF-kB luciferase reporter, 16 h; inhibition, % at 4 µM; 330,000 tested, 0.33% active; AID 435022; in the data active = inhibition above about 35%
697 NFkB conf: lowers PMA/ionomycin-induced NF-kB signal in 697 B cells. inhibition, % at 4 µM. 2,000 tested, 35% active. 697 B-cell NF-kB luciferase, 16 h. shares compounds with 697 NFkB inh; in the data active = inhibition mostly above about 28%, no sharp cut-off; inactive = mostly below about 22%
* hit, by the source's call; i = inactive; x = no result given.

SMILES	Gli-Sufu antag	GalR3 antagonist	NR2E3 ag-1	Jurkat NFkB inh	NR2E3 ag-2	697 NFkB inh	697 NFkB conf
N=C1C(c2nc3ccccc3s2)=C(O)CN1C1CCCCC1	-40.6	-1.8	-32.1	-123.6	0.6	-270.8	-88.3
CCN1CCN(C(=O)CSc2cc(=O)n(CC)c3ccccc23)CC1	30.2	-3.1	-9.0	-3.5	-3.2	38.8*	53.7*
O=S1(=O)CCSC[C@@H](CN2CCOCC2)N1	x	-3.4	x	x	x	x	x
Cc1[nH]c2ccccc2c1CC(=O)Nc1ccc(Nc2ccccc2)cc1	x	-5.1	x	x	x	x	x
COc1cc(/C(C)=N\NC(N)=S)cc(OC)c1OC	9.7	2.8	-15.7	8.9	-4.6	40.2*	40.5*
CCCCCCCCN1C(=O)[C@@H](CC(=O)N2CCSCC2)C[C@@]2(C(=O)OC)C1=C[C@H](C(C)(C)C)O[C@@H]2C	x	-2.0	x	x	x	x	x
Cc1cccc(C(=O)Nc2sc(C)c(-c3ccccc3)c2C#N)c1	-79.6	1.7	-160.2	-74.3	1.5	-167.2	x
O=C(Nc1ncccc1O)c1ccc2c(c1)OCCO2	-40.5	0.9	-132.7	-59.9	-1.7	-290.3	-185.4
Cc1ccc2oc(-c3ccc(NC(=O)CC(C)C)cc3)nc2c1	-109.2	-1.2	-100.7	-129.8	-1.1	-254.6	-226.9
CNS(=O)(=O)c1cccc(C(=O)OCC(=O)N2c3ccccc3CC2C)c1 (configuration not stated)	3.1	-4.2	-16.7	0.6	3.0	36.3*	-7.3
O=C(Nc1nc2ccc(F)cc2s1)C1=COCCO1	-73.3	-5.0	-70.0	-99.7	3.1	-250.0	-75.5
CCN(CC)C(=O)c1ncn2c1C(=O)NC[C@H]2C	x	5.0	x	x	x	x	x
O=[N+]([O-])c1ccc(Sc2cc[n+]([O-])c3ccccc23)c([N+](=O)[O-])c1	-1.1	-2.1	-12.1	27.8	-0.3	36.6*	49.7*
COc1ccc2cc3cc(C(=O)Nc4cc(OC)c(OC)c(OC)c4)oc3nc2c1	11.2	-5.0	-1.5	37.6	0.5	36.9*	0.2
CC(C)C[C@H]1COc2cc(Br)ccc2S(=O)(=O)N1Cc1ccc(Cl)cc1	x	-2.4	x	x	x	x	x
COC(=O)c1c(NC(=O)c2ccccc2N(C)S(=O)(=O)c2ccccc2)sc2c1CCCC2	6.3	-3.5	-13.4	x	x	x	x
COc1cc(/C=N/NC(=O)c2sc3nc(C)cc(C)c3c2N)ccc1O	-21.9	0.2	-13.1	6.6	-1.4	43.2*	18.5
COc1cc2c(cc1OC)C(COc1ccccc1OC)N(C(C)=O)CC2 (configuration not stated)	-0.4	-13.1	-18.9	2.5	1.0	-13.0	x
Cc1c(CC(=O)NCCCC(=O)O)c(=O)oc2cc3c(cc12)CCC(C)(C)O3	3.1	-6.1	-36.9	-1.8	-1.3	52.5*	51.5*
N=c1ccn(Cc2ccccc2Cl)cc1	24.6	0.7	-10.5	41.0	4.0	46.2*	48.5*
CC(C)C(c1nnnn1Cc1ccccc1)N(Cc1ccco1)Cc1cccs1 (configuration not stated)	-6.0	-3.5	8.0	-3.0	-0.3	35.3*	28.2*
CCSCCOC(=O)C1=C(C)NC2=C(C(=O)CCC2)C1c1coc2ccccc2c1=O (configuration not stated)	6.0	6.6	1.9	4.5	14.7	35.9*	13.8
O=C(CN1CCC(c2nc3ccccc3s2)CC1)N1CCCCC1	18.6	-7.9	-23.4	-9.8	8.0	0.7	x
CCOC(=O)C(Oc1ccc2c(-c3ccccc3)cc(=O)oc2c1C)c1ccccc1 (configuration not stated)	8.7	-1.8	-38.2	20.7	-1.2	-1.2	x
CN(C)S(=O)(=O)c1cccc(-c2csc(N/N=C/c3ccco3)n2)c1	-8.6	-0.3	12.7	-6.3	2.3	-3.5	x
SMILES	Gli-Sufu antag	GalR3 antagonist	NR2E3 ag-1	Jurkat NFkB inh	NR2E3 ag-2	697 NFkB inh	697 NFkB conf
CCCC(=O)Nc1ccc2oc(-c3ccncc3)nc2c1	-14.8	-4.2	-26.3	-30.2	1.8	-7.0	x
COC(=O)c1sc2nc(C)cc(C)c2c1N	-6.4	-3.7	-47.5	-32.8	-0.1	-22.3	x
Cn1c(=O)cc(SCC(=O)N2CCN(C3CCCCC3)CC2)c2ccccc21	18.1	-4.1	14.2	-9.0	2.3	37.9*	22.9
O=C(Nc1ccc(/C=C/c2nc3ccccc3o2)cc1)c1cccc(C(F)(F)F)c1	-4.6	2.0	-104.6	-2.1	-5.5	-326.8	-214.7
CC(C)C(=O)Nc1ccc(NC(=O)c2ccc3c(c2)OCO3)cc1	3.1	-9.6	-24.0	-12.5	3.0	49.6*	43.0*
COc1ccc(-c2noc(N3CCC(C(=O)Nc4ccc(OC)c(OC)c4)CC3)n2)cc1	-5.8	x	-19.2	16.6	-0.4	46.7*	38.0*
CCNC(=O)N1CCN(c2ccc(N3CCN(C(=O)NCC)[C@@H](C)C3)c(C)c2)[C@@H](C)C1	x	-5.8	x	x	x	x	x
Cc1sc2ncnc(N3CCCCC3)c2c1C	4.6	-6.8	-12.3	-14.4	0.5	-29.7	x
Cc1nnc2ccc(-c3cccc(NS(=O)(=O)c4cc(F)ccc4F)c3)nn12	14.4	1.4	-3.1	-11.9	0.5	38.3*	-1.4
COc1ccc(CCN(C)c2ccc(S(=O)(=O)N3CCCC3)cc2[N+](=O)[O-])cc1OC	9.3	-5.6	0.0	-21.7	-1.0	-12.0	x
Cc1cc(C)c2c(N)c(C(=O)Nc3ncc(C)s3)sc2n1	67.0*	8.0	43.0	15.7	0.7	-277.7	-69.5
Cc1cn(-c2cc(C(=O)Nc3ccc(C)c(NC(=O)C(=O)c4c[nH]c5ccccc45)c3)cc(C(F)(F)F)c2)cn1	3.8	-1.8	0.3	8.8	2.2	36.6*	-19.7
CCOCCCNc1nc2c(C)cccn2c(=O)c1/C=C1\SC(=S)N(C(C)CC)C1=O (configuration not stated)	-1.3	-1.4	11.4	5.8	-0.7	37.2*	31.6*
Cc1cc2cc(CN(CC3CCCO3)C(=O)c3cnccn3)c(=O)[nH]c2cc1C (configuration not stated)	4.2	-1.3	14.0	8.7	-1.2	35.9*	5.5
O=C(NCCC1CCCCN1S(=O)(=O)c1ccc(Cl)cc1)C(=O)NCc1ccncc1 (configuration not stated)	25.4	-1.6	41.1	2.6	1.9	45.2*	42.9*
S=C1NC[C@H](CC2CCCCC2)N1CCCCC1CCCCC1	31.9	-4.0	17.4	1.0	-0.8	-17.8	x
O=C(C(=O)N1CCN(S(=O)(=O)c2ccc(C(F)(F)F)cc2)CC1)c1cccc(C(F)(F)F)c1	x	-8.4	x	x	x	x	x
Cc1oc(-c2ccc(Cl)cc2)nc1CN1CCC(C(=O)NCCCN2CCOCC2)CC1	-17.0	-4.6	11.2	-6.1	3.6	-2.2	x
CC1CC(C)CN(S(=O)(=O)c2ccc(C(=O)N3CCOCC3)cc2)C1 (configuration not stated)	-9.3	-3.5	-1.8	-4.2	2.3	-22.9	x
